Bioassay records as filed in PubChem BioAssay.
RanGTP-Impb inh = inhibitors of RanGTP-importin-beta interaction, primary screen, biochemical, FRET, CFP-Ran, YFP-importin-beta, homogeneous. inhibition, % (no concentration beside the values). 1.1% of 300,000 active. cell-free CFP-Ran/YFP-importin-beta FRET ratio;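 active means more than half of the replicate wells show a fall in the fluorescence ratio signal beyond about 16%, limit read from the data, passing the limit was not always enough; inconclusive means exactly half of the replicate wells pass the set limit; inactive means fewer than half of replicates pass the limit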;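 further: 0% = DMSO wells and 100% = Ran loaded with GDP instead of GTP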
Pemphigus Ab inh = human desmoglein-3 autoantibody binding inhibition; P32926; DSG3-coupled beads, scFv-anti-DSG3-GFP binding, flow cytometry; active compounds read low; binding (percent of control), % at 10 µM; 0.48% of 310,000 active; AID 588358;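 active means binding more than 3 SD below its plate's average and above zero; inconclusive means below that plate limit but binding exactly zero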;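 further: hits lower antibody fragment binding to DSG3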
Runt-CBFb FRET = blocks binding of human RUNX1 Runt domain to CBFb; Q01196+Q13951; Cerulean-Runt/Venus-CBFb FRET ratio 530/480, 1 h; inhibition, % at 20 µM; 0.46% of 220,000 active;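 active means inhibition over about 50% at 20 µM in the single-dose screen, limit read from the data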;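 further: 0% = DMSO wells and 100% = excess unlabeled CBFb competitor control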
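test system = Cerulean-Runt domain fusion protein, energy donor | probe or stimulus = Venus-CBFb binding partner, 100 nM | incubation = two 1 h room-temperature incubations shielded from light | detection = fluorescence energy transfer, 422 nm excitation, 530/480 nm emission | measure = loss of energy transfer signal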
Hck Nef HTS = inhibitors of human Hck kinase activated by Nef; Recombinant Hck-YEEI plus Nef, Z-Lyte FRET kinase assay; inhibition, % at 20 µM; 0.68% of 220,000 active; AID 463187;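 active means Hck-Nef kinase inhibition above about 50%, limit read from the data; inactive means inhibition below that limit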;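 further: 0% = DMSO with Hck plus Nef and 100% = Hck alone without Nef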
Runt-SMMHC FRET = inhibitors of human RUNX1 Runt domain binding to CBFb-SMMHC | AID 1434 | inhibition, % at 20 µM | Q01196+Q13951 | Cerulean-Runt/Venus-CBFb-SMMHC FRET ratio 530/480, 1 h | 0.74% of 220,000 active;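 active means mean inhibition across duplicate retests at 20 µM reaching about 50%, limit read from the data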;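 further: 0% = DMSO wells and 100% = wells with excess untagged CBFb-SMMHC; inhibitors lower the FRET ratio by blocking Runt binding to CBFb-SMMHC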
p-CIP stab down = p/CIP protein destabilization. Q05BA5. F442A p/CIP-EGFP cells, EGFP fluorescence, 16 h. decrease of EGFP signal, % at 10 µM. 0.01% of 290,000 active;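 active means EGFP signal decrease of at least 30% at 10 µM or well 3 SD below plate mean, unless failing retest; inactive means the rest, including hits failing retest or dose response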
Numbers without * were called inactive; ? = inconclusive; / = no result given; + = active, no number. A selection: hits, their analogues and other compounds. The true share with any hit is near 2.1%.

SMILES	RanGTP-Impb inh	Pemphigus Ab inh	Runt-CBFb FRET	Hck Nef HTS	Runt-SMMHC FRET	p-CIP stab down
N#Cc1cc2c(=O)n3ccccc3nc2n(-c2ccccc2Cl)c1=O	136*	102	3	+	90*	8
CCc1nc2ccc(C(=O)N(C)CC(=O)Nc3ccc(F)c(F)c3F)cc2nc1CC	/	77	/	/	/	/
Cc1ccc(Cn2c(=N)c(C(=O)NCc3ccco3)cc3c(=O)n4ccccc4nc32)cc1	114*	122	29	17	/	-33
COC(=O)CCCCCN1C(=O)NC(C2CC2)C(C(=O)OCc2ccccc2)=C1C (configuration not stated)	3	109	/	/	/	/
COc1ccc(-c2cc(-c3nnc(-c4ccncc4)o3)c3ccccc3n2)cc1	3	101	34	5	70*	-7
CCCCOc1ccc(C(=O)NCC(=O)N2CC(C)CC(C)C2)cc1 (configuration not stated)	/	105	/	/	/	/
CC1=Nc2ccccc2/C1=C/c1sc(=N)n(-c2nccs2)c1O	23*	109	-42	1	-112	-101
CCc1ccc(NS(=O)(=O)c2c(C(=O)N3CCCCCC3)c(C)n(C)c2C)cc1	3	96	/	/	/	-1
CCCc1cc2c(=O)c(-c3cscn3)c(C(=O)OCC)oc2cc1O	?	99	0	14	-3	0
CCOC(=O)c1cc2c(=O)n3ccccc3nc2n(C(C)C)c1=NC(=O)c1c(-c2ccccc2Cl)noc1C	1	107	82*	8	88*	-5
CC(=O)N1CCc2c(sc(NC(=O)C3CCCCC3)c2C(N)=O)C1	?	101	/	/	/	-25
CCC(C)c1ccccc1N1CC(C(=O)NCCCn2nc(C)cc2C)CC1=O (configuration not stated)	/	101	/	/	/	/
COc1cc(/C=C(\C#N)c2nc3ccccc3[nH]2)ccc1OC(=O)c1ccco1	9	101	-20	5	1	-119
O=C(CCCCCCN1C(=O)c2ccccc2C1=O)NC1CCCCC1	0	-5.7*	-6	-6	-21	-10
CC(/C=N/NC(=O)c1cccs1)=C\c1ccco1	20*	99	2	30	2	-35
C#CCN(C[C@H]1[C@H](OC(=O)NCc2ccccc2F)[C@H](OC(=O)NCc2ccccc2F)C[C@H]2C(=O)N(c3ccccc3)C(=O)[C@@H]12)S(=O)(=O)c1ccc(C)cc1	/	110	/	/	/	/
CC(C)c1ccc(C(C(=O)NC2CCCC2)N(C(=O)c2csnn2)C2CC2)cc1 (configuration not stated)	2	/	/	/	/	3
COc1cccc(C#Cc2c(C=O)n(C)c3ccccc23)c1	/	102	/	/	/	/
O=C(O)c1c2c(nc3ccccc13)/C(=C/c1ccc(O)cc1)CC2	-10	103	20	-19	86*	-4
N#Cc1ccccc1S(=O)(=O)N1CCC(C(=O)NCc2ccccc2CN2CCCC2)CC1	/	105	/	/	/	/
N=c1oc2cc(O)ccc2cc1C(=O)Nc1ccc(Br)cc1	167*	99	/	/	/	-18
O=C(Nc1sc2c(c1C(=O)NCc1ccco1)CCCC2)c1ccc2c(c1)OCO2	?	96	37	19	65*	-1
N#CCCn1cc(/C=C2\NC(=S)N(c3ccccc3)C2=O)c(-c2ccc(F)cc2)n1	-3	1.1*	6	1	5	-15
COc1cccc2c(=O)cn[nH]c12	0	113	-2	3	5	7
Cc1cccn2c(=O)c(C=O)c(Cl)nc12	?	105	4	0	0	-9
SMILES	RanGTP-Impb inh	Pemphigus Ab inh	Runt-CBFb FRET	Hck Nef HTS	Runt-SMMHC FRET	p-CIP stab down
Cc1ccccc1CC(=O)N1CCCC(CNC(=O)c2ccc(F)cc2)C1 (configuration not stated)	-1	106	/	/	/	8
CCN1CCc2nc(NC(=O)c3ccccc3)sc2C1	53*	103	44	9	109*	1
O=C(OCC(=O)N1CCC(Cc2ccccc2)CC1)c1ccc(O)cc1	/	100	/	/	/	/
COC(=O)c1cc(C(=O)OCC(=O)NC(=O)c2ccccc2)cc([N+](=O)[O-])c1	-2	98	/	/	/	/
COc1ccc(-c2nn(-c3ccccc3)cc2/C=C2/SC(=S)N(Cc3ccco3)C2=O)c(C)c1	-3	87*	-21	0	-105	-8
CCOC(=O)C1=C(C)c2ccccc2OC1(C(=O)OCC)C(C)C (configuration not stated)	/	101	/	/	/	/
CCOC(=O)c1cc(C#N)c(SCC(=O)c2cc(C#N)c(SC)nc2C)[nH]c1=O	60*	103	16	1	36	-5
NC(=O)C1CCN(C(=O)c2ccc(NS(=O)(=O)/C=C/c3ccccc3)cc2)CC1	/	109	/	/	/	/
CCN(CC)c1ccc(/C=c2\sc3nc4ccccc4n3c2=O)c(O)c1	135*	84	20	68*	92*	-13
O=C(c1ccc(-n2cncn2)c([N+](=O)[O-])c1)N1CCN(S(=O)(=O)c2cccc(F)c2)CC1	-2	121	/	/	/	/
CC(Sc1ccc(S(=O)(=O)N(C)C)cn1)C(=O)NC1CCCC1 (configuration not stated)	/	104	/	/	/	/
NS(=O)(=O)c1cnccc1NCCc1ccccc1	2	104	/	/	/	/
Cc1oc2c(CN3CCCC3)c(O)ccc2c(=O)c1-c1ccccc1	/	101	1	0	5	-10
Cc1ccc(Nc2nc3ccccc3s2)c(C)c1	1	79	0	4	1	-5
CCOC(=O)c1cc2c(=O)n3ccccc3nc2n(Cc2ccco2)c1=NC(=O)c1ccccc1OCC	1	103	74*	20	88*	-1
CCCc1cc(=O)n2[nH]c(C)nc2n1	23*	102	1	4	-4	-10
COc1ccc(NC(=O)/C(C#N)=C/c2cccnc2)c(OC)c1	1	110	/	/	/	1
COc1ccc(C2OCC(C)([N+](=O)[O-])CO2)cc1 (configuration not stated)	/	119	/	/	/	/
c1ccc2[nH]c(CSc3nnc(-c4ccncc4)o3)nc2c1	6	/	-1	-2	-3	5
CC(=O)NS(=O)(=O)c1ccc(NS(=O)(=O)c2ccc(F)cc2)cc1	-1	110	89*	2	6	-12
O=c1c(Oc2ccccc2Br)c(C(F)(F)F)oc2c(CN3CCCC3)c(O)ccc12	51*	/	-8	0	-23	10
COC(=O)C1=CN(CCCN2CCCC2=O)C=C(C(=O)OC)C1c1ccccc1C(F)(F)F	116*	98	10	85*	-16	-1
Cc1sc2nc3ccc(NCc4ccco4)nn3c(=O)c2c1C	7	97	6	3	60*	0
